Test results published in ChEMBL document CHEMBL2086248, “Synthesis of some novel 1-(2-naphthyl)-2-(imidazol-1-yl)ethanone oxime ester derivatives and evaluation of their anticonvulsant activity” (Eur J Med Chem, 2012).
Active and inactive are the calls of the source.

Experiments:
Mus musculus [1] = assay: Anticonvulsant activity in mouse assessed as protection against maximal electroshock-induced seizures at 30 mg/kg, ip after 0.5 hrs; format: functional, organism-based; set-up: dose 30 mg/kg
In short: (§1)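 Swiss albino mice (20-24 g) received an ip suspension in 30% aqueous PEG 400 and were tested 0.5 h and 4 h after dosing. Shock was delivered through corneal electrodes from a constant current unit, with 0.9% saline dropped into the eyes first. Protection meant abolition of the hind limb tonic extension. Scored as number protected/number tested, one mouse per dose and time.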

Mus musculus [2] = assay: Anticonvulsant activity in mouse assessed as protection against maximal electroshock-induced seizures at 30 mg/kg, ip after 4 hrs; format: functional, organism-based; set-up: dose 30 mg/kg; in short: as §1
Mus musculus [3] = assay: Neurotoxicity in mouse assessed as motor impairment at 300 mg/kg, ip after 0.5 hrs by rotarod test; format: toxicity, organism-based; set-up: dose 300 mg/kg, route intraperitoneal; conditions: in vivo
In short: (§2)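 Swiss albino mice (20-24 g) were dosed ip with a suspension in 30% aqueous PEG 400 and tested 0.5 h or 4 h later. They were placed on a knurled wooden rod 1 inch in diameter, rotating at 6 rpm. Toxicity meant failure to stay on the rod for at least 1 min in each of three trials. Scored as number toxic/number tested (4 mice at 0.5 h, 2 at 4 h).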

Mus musculus [4] = assay: Anticonvulsant activity in mouse assessed as protection against maximal electroshock-induced seizures at 100 mg/kg, ip after 0.5 hrs; format: functional, organism-based; set-up: dose 100 mg/kg; in short: as §1
Mus musculus [5] = assay: Anticonvulsant activity in mouse assessed as protection against subcutaneous pentylenetetrazole-induced seizures at 100 mg/kg, ip after 4 hrs; format: functional, organism-based; set-up: dose 100 mg/kg
In short: (§3)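 Swiss albino mice (20-24 g) were dosed ip with a suspension in 30% aqueous PEG 400 and challenged 0.5 h or 4 h later. Protection meant no threshold seizure (clonic spasms lasting at least 5 s). Scored as number protected/number tested, one mouse per dose and time.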

Mus musculus [6] = assay: Neurotoxicity in mouse assessed as motor impairment at 30 mg/kg, ip after 0.5 hrs by rotarod test; format: toxicity, organism-based; set-up: dose 30 mg/kg, route intraperitoneal; conditions: in vivo; in short: as §2
Mus musculus [7] = assay: Neurotoxicity in mouse assessed as motor impairment at 30 mg/kg, ip after 4 hrs by rotarod test; format: toxicity, organism-based; set-up: dose 30 mg/kg, route intraperitoneal; conditions: in vivo; in short: as §2
Mus musculus [8] = assay: Anticonvulsant activity in mouse assessed as protection against subcutaneous pentylenetetrazole-induced seizures at 100 mg/kg, ip after 0.5 hrs; format: functional, organism-based; set-up: dose 100 mg/kg; in short: as §3
Mus musculus [9] = assay: Anticonvulsant activity in mouse assessed as protection against maximal electroshock-induced seizures at 300 mg/kg, ip after 4 hrs; format: functional, organism-based; set-up: dose 300 mg/kg; in short: as §1
Mus musculus [10] = assay: Anticonvulsant activity in mouse assessed as protection against subcutaneous pentylenetetrazole-induced seizures at 300 mg/kg, ip after 0.5 hrs; format: functional, organism-based; set-up: dose 300 mg/kg; in short: as §3
Mus musculus [11] = assay: Anticonvulsant activity in mouse assessed as protection against subcutaneous pentylenetetrazole-induced seizures at 300 mg/kg, ip after 4 hrs; format: functional, organism-based; set-up: dose 300 mg/kg; in short: as §3
Mus musculus [12] = assay: Anticonvulsant activity in mouse assessed as protection against maximal electroshock-induced seizures at 100 mg/kg, ip after 4 hrs; format: functional, organism-based; set-up: dose 100 mg/kg; in short: as §1
Mus musculus [13] = assay: Neurotoxicity in mouse assessed as motor impairment at 100 mg/kg, ip after 4 hrs by rotarod test; format: toxicity, organism-based; set-up: dose 100 mg/kg, route intraperitoneal; conditions: in vivo; in short: as §2
Mus musculus [14] = assay: Neurotoxicity in mouse assessed as motor impairment at 300 mg/kg, ip after 4 hrs by rotarod test; format: toxicity, organism-based; set-up: dose 300 mg/kg, route intraperitoneal; conditions: in vivo; in short: as §2
Mus musculus [15] = assay: Anticonvulsant activity in mouse assessed as protection against maximal electroshock-induced seizures at 300 mg/kg, ip after 0.5 hrs; format: functional, organism-based; set-up: dose 300 mg/kg; in short: as §1
Mus musculus [16] = assay: Neurotoxicity in mouse assessed as motor impairment at 100 mg/kg, ip after 0.5 hrs by rotarod test; format: toxicity, organism-based; set-up: dose 100 mg/kg, route intraperitoneal; conditions: in vivo; in short: as §2
Mus musculus [17] = assay: Anticonvulsant activity in mouse assessed as protection against subcutaneous pentylenetetrazole-induced seizures at 30 mg/kg, ip after 0.5 hrs; format: functional, organism-based; set-up: dose 30 mg/kg; in short: as §3
Mus musculus [18] = assay: Anticonvulsant activity in mouse assessed as protection against subcutaneous pentylenetetrazole-induced seizures at 30 mg/kg, ip after 4 hrs; format: functional, organism-based; set-up: dose 30 mg/kg; in short: as §3

Row | Structure (SMILES) | Activity (Mus musculus [1]) | Activity (Mus musculus [2]) | Activity (Mus musculus [3]) | Activity (Mus musculus [4]) | Activity (Mus musculus [5]) | Activity (Mus musculus [6]) | Activity (Mus musculus [7]) | Activity (Mus musculus [8]) | Activity (Mus musculus [9]) | Activity (Mus musculus [10]) | Activity (Mus musculus [11]) | Activity (Mus musculus [12]) | Activity (Mus musculus [13]) | Activity (Mus musculus [14]) | Activity (Mus musculus [15]) | Activity (Mus musculus [16]) | Activity (Mus musculus [17]) | Activity (Mus musculus [18])
1 | Cc1cccc(C(=O)O/N=C(\Cn2ccnc2)c2ccc3ccccc3c2)c1 | inactive | inactive | Non-toxic | inactive | inactive | Non-toxic | Non-toxic | inactive | inactive | Active | Active | inactive | Non-toxic | Non-toxic | inactive | Non-toxic | inactive | inactive
2 | Cl.O=C(/C=C/c1ccccc1)O/N=C(\Cn1ccnc1)c1ccc2ccccc2c1 | Active | inactive | Non-toxic | Active | inactive | Non-toxic | Non-toxic | inactive | inactive | inactive | inactive | inactive | Non-toxic | Non-toxic | Active | Non-toxic | inactive | inactive
3 | C/C=C(\C)C(=O)O/N=C(\Cn1ccnc1)c1ccc2ccccc2c1.Cl | inactive | inactive | Non-toxic | inactive | inactive | Non-toxic | Non-toxic | inactive | inactive | inactive | Active | inactive | Non-toxic | Non-toxic | inactive | Non-toxic | inactive | inactive
4 | CCCC(CCC)C(=O)ON=C(Cn1ccnc1)c1ccc2ccccc2c1.Cl (mixture of isomers) | Active | inactive | Non-toxic | Active | inactive | Non-toxic | Non-toxic | inactive | Active | Active | Active | inactive | Non-toxic | Non-toxic | Active | Non-toxic | inactive | inactive
5 | Cc1ccc(C(=O)O/N=C(\Cn2ccnc2)c2ccc3ccccc3c2)cc1 | inactive | inactive | Non-toxic | Active | inactive | Non-toxic | Non-toxic | Active | inactive | Active | Active | inactive | Non-toxic | Non-toxic | Active | Non-toxic | inactive | inactive
6 | CC(C)CC(=O)O/N=C(\Cn1ccnc1)c1ccc2ccccc2c1.Cl | inactive | inactive | Non-toxic | Active | inactive | Non-toxic | Non-toxic | inactive | Active | inactive | inactive | Active | Non-toxic | Non-toxic | Active | Non-toxic | inactive | inactive
7 | CCCC(CCC)C(=O)[O-].[Na+] [VALPROATE SODIUM] | inactive | inactive | Non-toxic | inactive | inactive | Non-toxic | Non-toxic | inactive | inactive | Active | inactive | inactive | Non-toxic | Non-toxic | Active | Non-toxic | inactive | inactive
8 | O=C(O/N=C(\Cn1ccnc1)c1ccc2ccccc2c1)c1ccc(Cl)cc1 | inactive | inactive | Non-toxic | inactive | Active | Non-toxic | Non-toxic | inactive | inactive | inactive | Active | inactive | Non-toxic | Non-toxic | inactive | Non-toxic | inactive | Active
9 | CCCCC(=O)O/N=C(\Cn1ccnc1)c1ccc2ccccc2c1.Cl | Active | inactive | Non-toxic | Active | inactive | Non-toxic | Non-toxic | inactive | inactive | inactive | inactive | inactive | Non-toxic | Non-toxic | Active | Non-toxic | inactive | inactive
10 | CCCCCC(=O)O/N=C(\Cn1ccnc1)c1ccc2ccccc2c1.Cl | inactive | inactive | Non-toxic | inactive | inactive | Non-toxic | Non-toxic | inactive | inactive | inactive | inactive | inactive | Non-toxic | Non-toxic | inactive | Non-toxic | inactive | inactive
11 | Cl.O=C(O/N=C(\Cn1ccnc1)c1ccc2ccccc2c1)c1ccc(-c2ccccc2)cc1 | inactive | inactive | Non-toxic | inactive | inactive | Non-toxic | Non-toxic | inactive | Active | inactive | inactive | inactive | Non-toxic | Non-toxic | inactive | Non-toxic | inactive | inactive
12 | COc1ccc(C(=O)O/N=C(\Cn2ccnc2)c2ccc3ccccc3c2)cc1 | inactive | inactive | Non-toxic | inactive | inactive | Non-toxic | Non-toxic | inactive | inactive | Active | inactive | inactive | Non-toxic | Non-toxic | inactive | Non-toxic | inactive | inactive
